Hits are enriched below; roughly 2.5% of the tested compounds scored in any of these assays.
rCAG RNA binder: molecules binding r(CAG) RNA repeats. r(CAG) RNA repeat, TO-PRO-1 dye displacement fluorescence. AID 651821. inhibition, % at 3 µM. 370,000 tested, 1.3% active;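 active = inhibition above the plate cutoff, the mean of all test compounds on that plate plus 3 SD, cut at about 35% in these data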;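 note: 0% = DMSO alone and 100% = 100 µM mitoxantrone as full dye displacement; higher means more dye released from RNA so lower well fluorescence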
SIAE inh: inhibitors of human sialic acid acetylesterase SIAE. 370,000 tested, 0.69% active. SIAE FP-Rh probe binding, fluorescence polarization. Q9HAT2. inhibition, % at 9.66 µM;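 active = inhibition above a cutoff: mean of compounds within the control limits plus 3 SD of those, cut at about 17% in these data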;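 note: 0% = plate median of compound wells and 100% = probe without SIAE protein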
TCR-CD3 inh: human TCR-CD3 binding inhibition; TAMRA-labeled TCR probe fluorescence, biochemical; inhibition, % at 9.4 µM; 360,000 tested, 0.37% active; in the data active = inhibition above about 19%;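 note: recombinant mutant TCR 2C K166C tagged with TAMRA read by polarization; 0% = receptor in buffer alone and 100% = receptor with positive control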
ABHD4 inh: inhibits mouse alpha/beta hydrolase domain 4. Q8VD66. purified mABHD4, FP-Rh probe fluorescence polarization. inhibition, % at 8.92 µM. 370,000 tested, 0.54% active;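 active = inhibition exceeding the mean over every tested compound plus 3 SD, cut at about 30% in these data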;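 note: 0% = plate median of compound wells and 100% = S159A mutant with DMSO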
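assay system = mABHD4 protein | compound dosing = single nominal dose of 8.92 µM, 0.89% DMSO final | read-out basis = percent inhibition of probe binding, normalized to plate controls | schedule = Enzyme–compound pre-incubation 45 min, then probe 60 min, both 25 °C | detection = fluorescence polarization, excitation 525 nm, emission 598 nm, BODIPY TMR filters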
HTRA1 inhibitor: HTRA1 (human) protease inhibition; Q92743; recombinant HTRA1, FP-rhodamine activity-based probe, fluorescence polarization; inhibition, % at 5.96 µM; 340,000 tested, 0.5% active; AID 504803; in the data active = inhibition above about 36%;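 note: 0% = enzyme with DMSO and 100% = wells lacking enzyme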
Target sequence (Q92743 whole entry, looked up): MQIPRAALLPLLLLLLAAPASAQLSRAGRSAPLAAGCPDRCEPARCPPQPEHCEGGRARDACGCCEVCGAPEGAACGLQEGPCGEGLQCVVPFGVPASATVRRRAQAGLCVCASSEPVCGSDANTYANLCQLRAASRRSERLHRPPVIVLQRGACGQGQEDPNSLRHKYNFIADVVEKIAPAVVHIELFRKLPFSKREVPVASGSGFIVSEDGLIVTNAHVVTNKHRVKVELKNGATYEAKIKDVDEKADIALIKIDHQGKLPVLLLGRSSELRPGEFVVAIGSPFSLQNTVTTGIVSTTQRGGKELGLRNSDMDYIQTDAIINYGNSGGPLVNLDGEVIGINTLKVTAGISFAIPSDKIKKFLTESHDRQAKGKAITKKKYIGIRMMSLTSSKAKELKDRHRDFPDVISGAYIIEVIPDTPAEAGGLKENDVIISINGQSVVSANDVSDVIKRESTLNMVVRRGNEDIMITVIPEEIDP
rCAG binder conf: r(CAG) RNA repeat binding, confirmation. shares compounds with rCAG RNA binder. TO-PRO-1 dye displacement fluorescence. inhibition, % at 3 µM. 4,300 tested, 70% active;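 active = inhibition above a per-plate cutoff, the mean inhibition of sample wells plus 3 SD, cut at about 35% in these data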;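 note: loss of TO-PRO-1 fluorescence as compound displaces dye from 1x1 AA loop RNA; 0% = DMSO only wells and 100% = 100 µM mitoxantrone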
DNA CAG counter: disrupts DNA CAG TO-PRO-1 complex, flagging rCAG hits | d(CAG) DNA oligo TO-PRO-1 dye displacement, fluorescence | AID 652068 | 4,300 tested, 94% active | inhibition, % at 3 µM | shares compounds with rCAG RNA binder;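 active = inhibition above its plate's cutoff, the mean test-well inhibition plus 3 SD, cut at about 4.8% in these data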;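 note: 0% = DNA dye mix with DMSO and 100% = 100 µM mitoxantrone; hits displace the dye from DNA and so lower well fluorescence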
mABHD4 conf: ABHD4 (mouse) inhibition, FP confirmation; shares compounds with ABHD4 inh; purified mABHD4, FP-Rh probe fluorescence polarization; inhibition, % at 8.92 µM; 1,800 tested, 55% active;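 active = mean inhibition across replicates above the hit cutoff set in the primary screen, cut at about 30% in these data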;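 note: 0% = wild-type ABHD4 with DMSO and 100% = catalytically dead S159A mutant with DMSO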
SIAE inh conf: confirmation of human SIAE inhibitors | SIAE FP-Rh activity-based probe, fluorescence polarization | inhibition, % at 9.66 µM | shares compounds with SIAE inh | 2,300 tested, 13% active;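 active = mean inhibition of the replicates above the hit cutoff set in the primary screen, cut at about 17% in these data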;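 note: 0% = SIAE with DMSO and probe and 100% = probe without SIAE; inhibitors lower polarization as more probe stays unbound to SIAE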
* hit, by the source's call; · = no result shown.

SMILES	rCAG RNA binder	SIAE inh	TCR-CD3 inh	ABHD4 inh	HTRA1 inhibitor	mABHD4 conf	others
CCN(CC)c1ccc(N=Cc2c(O)n(-c3ccc(OC)cc3)c(=O)[nH]c2=O)cc1	7.5	5.0	0.1	38.0*	35.1	2.4
O=c1[nH]c(=O)n(CCC2=CCCCC2)c(O)c1/C=N/Nc1ccccc1	16.4	4.6	-1.7	7.0	-4.0	·
O=c1[nH]c(=O)n(CCC2=CCCCC2)c(O)c1/C=N/Nc1cccc2ccccc12	25.5	9.6	-16.1	33.3*	30.9	15.6
NP(=O)(OCCCc1ccccc1)Oc1ccccc1Cl (stereo not given)	-4.9	56.5*	8.3	2.1	10.8	·	SIAE inh conf=54.0*
C=CCn1c(O)c(C(CC)=Nc2ccc(N(C)C)cc2)c(=O)[nH]c1=O	11.5	2.9	8.5	43.1*	·	10.9
COc1ccc(C(SCC(NC(=O)OCc2ccccc2)C(=O)O)c2ccc(OC)cc2)cc1 (stereo not given)	52.9*	-2.2	-1.2	-6.5	-19.7	·	rCAG binder conf=52.5*;DNA CAG counter=14.2*
COC1C(OC(=O)c2ccc(C)[nH]2)C(O)C(Oc2ccc3c(O)c(NC(=O)c4ccc(O)c(CC=C(C)C)c4)c(=O)oc3c2Cl)OC1(C)C (stereo not given)	77.2*	-3.9	0.3	-43.4	-60.9	·	rCAG binder conf=89.0*;DNA CAG counter=69.6*
N/C(=N\N=C/c1ccc(-c2ccc(O)c(C(=O)O)c2)o1)N[N+](=O)[O-]	57.5*	-2.3	17.4	35.2*	5.2	42.4*	rCAG binder conf=66.8*;DNA CAG counter=28.4*
O=C(N/N=C/C1C(=O)NC(=S)N(c2ccccc2)C1=O)c1cc(Br)c(O)c(Br)c1 (stereo not given)	28.3	-3.0	14.3	41.7*	35.8	48.0*
COc1ccc(-n2c(=S)[nH]c3ccc(C)cc3c2=O)cc1	4.2	1.9	3.5	32.5*	1.9	24.7
C=CCn1c(O)c(C(CC)=Nc2ccc3c(c2)CCC3)c(=O)[nH]c1=O	-2.7	2.5	2.9	3.8	5.6	·
COC(=O)C1=C(c2ccc(OCc3ccccc3)cc2)C[C@@H]2CC[C@H]1N2C(=O)NCc1ccc(OC)c(OC)c1	0.3	0.6	5.7	46.0*	-18.1	58.0*
COc1ccc(/C=N/N=C(/N)N[N+](=O)[O-])c(OC)c1	3.0	-1.6	-4.8	-4.3	0.5	·
O=c1[nH]c(=S)n(-c2ccccc2F)c(O)c1C=Nc1ccc(N2CCOCC2)cc1	5.9	8.7	4.1	57.8*	12.2	2.3
CNC(=O)Oc1cccc(-c2cn3cc(OC(=O)NC)ccc3n2)c1	2.1	17.1*	6.9	40.4*	20.9	22.0	SIAE inh conf=5.0
CC(C)CCOP(N)(=O)Oc1ccccc1Cl (stereo not given)	-7.4	38.8*	-4.3	2.3	2.3	·	SIAE inh conf=29.5*
O=c1[nH]c(=S)n(-c2ccc(Br)cc2)c(O)c1C=Nc1ccc(N2CCOCC2)cc1	10.0	6.5	4.1	22.1	22.1	·
O=C1NC(=O)N(c2ccccc2)C(=O)/C1=C\c1ccc([N+](=O)[O-])s1	43.2*	-14.8	-18.8	-4.8	·	·	rCAG binder conf=45.3*;DNA CAG counter=18.1*
CCN(CC)C(=O)Cn1cc(C=C2C(=O)N(C)C(=O)N(C)C2=O)c2ccccc21	-2.5	-7.8	2.5	-1.5	-0.6	·
C[N+]1(C)C2CCC1CC(OC(=O)c1ccccc1)C2 (stereo not given)	-0.6	7.2	3.1	-1.1	-2.8	·
CC(C)CCNC(=O)c1cc(C(=O)c2cc(F)ccc2O)cn(CCC(C)C)c1=O	-2.0	-3.3	2.1	0.4	4.7	·
O=C(O)c1ccccc1-c1ccc(C=C2C(=O)N(c3ccccc3)C(=S)N(c3ccccc3)C2=O)o1	57.0*	1.9	-6.2	8.3	-11.8	·	rCAG binder conf=61.1*;DNA CAG counter=25.8*
NP(=O)(OCCCc1ccccc1)c1ccccc1 (stereo not given)	-2.7	-3.3	-3.1	10.2	-1.1	·
CCn1c(O)c(/C=N/NC(=O)c2ccncc2)c(=O)[nH]c1=S	9.8	-65.2	-37.2	-18.4	-26.0	·
O=C1NC(=O)C(=Cc2ccc(-c3ccccc3[N+](=O)[O-])o2)C(=O)N1	1.3	10.8	-13.1	2.9	3.7	·
SMILES	rCAG RNA binder	SIAE inh	TCR-CD3 inh	ABHD4 inh	HTRA1 inhibitor	mABHD4 conf	others
CCN(CC)c1ccc(N=Cc2c(O)n(-c3ccc(Cl)cc3)c(=O)[nH]c2=O)cc1	4.5	-1.1	3.2	0.9	8.3	·
C/C(=N\N1CCCCCC1)c1c(O)n(-c2ccccc2)c(=O)[nH]c1=O	0.8	49.5*	-5.4	-16.9	-1.4	·	SIAE inh conf=4.7
Cn1cccc1/C=C1/C(=O)NC(=S)N(Cc2ccc(F)cc2)C1=O	74.0*	12.0	-4.2	49.2*	45.0*	57.2*	rCAG binder conf=51.4*;DNA CAG counter=30.2*
Cc1ccccc1-n1c(O)c(C=Nc2ccc(N(C)C)cc2)c(=O)[nH]c1=O	7.1	5.6	15.4	39.6*	35.1	6.5
Cc1cccc(C)c1-n1nnnc1C(c1ccnc2ccccc12)N1CCC2(CC1)C(=O)NCN2c1ccccc1 (stereo not given)	4.6	1.9	6.4	3.4	·	·
Cc1ccc(Cn2cc(C=O)c3ccccc32)cc1	-2.1	-2.8	3.9	-7.5	-20.9	·
CCC(=NCCCn1ccnc1)c1c(O)n(-c2ccc(OC)cc2)c(=O)[nH]c1=O	-4.6	-3.0	-6.8	2.4	2.5	·
N#CSCC(=O)N1c2ccccc2CCc2ccccc21	-0.2	1.3	0.7	-0.2	-0.7	·
CC(=O)N1CCN(c2ccc(N=Cc3c(O)n(-c4ccc(Cl)cc4)c(=O)[nH]c3=O)cc2)CC1	5.4	10.6	4.5	41.5*	23.5	4.6
O=c1[nH]c(=O)n(CCC2=CCCCC2)c(O)c1C=NCCN1CCNCC1	10.6	2.4	0.0	-6.6	-1.0	·
CC1CN=C(Nc2cccc3ccccc23)S1 (stereo not given)	5.9	-4.9	-4.5	-8.4	0.7	·
NP(=O)(OCCCc1ccccc1)Oc1ccc(Cl)cc1 (stereo not given)	-8.2	48.5*	-1.7	-2.3	-4.0	·	SIAE inh conf=45.7*
O=C(N/N=C/c1c(O)n(Cc2ccc(F)cc2)c(=S)[nH]c1=O)c1ccncc1	28.4	-52.6	-11.5	31.9*	-9.6	36.9*
O=C(O)c1cccc2c1NC(c1cccc([N+](=O)[O-])c1)C1CC(Sc3ccccc3[N+](=O)[O-])C(Cl)C21 (stereo not given)	76.2*	16.8	5.9	29.6*	16.0	54.6*	rCAG binder conf=92.3*;DNA CAG counter=74.1*
CN1CCc2cc(O)cc3c2[C@H]1Cc1ccc(O)c(O)c1-3	2.0	12.4	17.2	57.2*	30.0	17.5
